Measurements published in ChEMBL document CHEMBL3352378, “Novel carbazole inhibits phospho-STAT3 through induction of protein-tyrosine phosphatase PTPN6” (J Med Chem, 2014).
The source made the active and inactive calls. The calls are words filed in the database; no cut-off is given here.

Key:
[1] = biological target: Tyrosine-protein phosphatase non-receptor type 6 (Homo sapiens) (UniProt P29350); experiment: Induction of PTPN6 in human Hs578T cells assessed as inhibition of STAT3 phosphorylation at 3 uM after 16 hrs by Western blotting analysis in presence of pervanadate; format: cell-based; details: Hs-578T
Procedure, shortened: (§1)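 HS578T and SUM149PT cells treated for 16 h without or with increasing pervanadate as a phosphatase inhibitor; JAK1/2 inhibitor CP690550 run in parallel. Lysates immunoblotted for phospho-STAT3 (Y705), with β-actin as loading control.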

[2] = biological target: Tyrosine-protein phosphatase non-receptor type 6 (Homo sapiens) (UniProt P29350); experiment: Induction of PTPN6 in human SUM149PT cells assessed as inhibition of STAT3 phosphorylation at 3 uM after 16 hrs by Western blotting analysis in presence of pervanadate; format: cell-based; procedure, shortened: as §1

Sequence of Tyrosine-protein phosphatase non-receptor type 6 (Homo sapiens) (P29350 whole entry): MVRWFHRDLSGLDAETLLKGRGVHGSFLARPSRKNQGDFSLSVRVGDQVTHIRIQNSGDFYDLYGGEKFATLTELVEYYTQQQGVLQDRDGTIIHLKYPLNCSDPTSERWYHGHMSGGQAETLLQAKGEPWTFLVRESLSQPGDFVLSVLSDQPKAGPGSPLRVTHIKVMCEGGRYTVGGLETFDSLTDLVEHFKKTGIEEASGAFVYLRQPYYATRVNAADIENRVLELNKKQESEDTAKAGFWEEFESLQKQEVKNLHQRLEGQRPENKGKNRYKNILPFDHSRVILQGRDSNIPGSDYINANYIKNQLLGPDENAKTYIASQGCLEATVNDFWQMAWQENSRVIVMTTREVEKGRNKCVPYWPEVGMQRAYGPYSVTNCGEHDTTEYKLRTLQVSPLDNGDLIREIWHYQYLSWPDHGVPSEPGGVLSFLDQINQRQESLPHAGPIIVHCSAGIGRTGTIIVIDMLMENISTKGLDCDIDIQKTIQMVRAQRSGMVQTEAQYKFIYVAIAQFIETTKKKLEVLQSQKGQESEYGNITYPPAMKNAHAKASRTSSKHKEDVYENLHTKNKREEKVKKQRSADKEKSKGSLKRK

inhibition [1]: Active
inhibition [2]: Active
Structure (SMILES): C[C@@H]1CCN(C(=O)CC#N)C[C@@H]1N(C)c1ncnc2[nH]ccc12
